ChEMBL document CHEMBL1156906, “Synthesis and structure-activity relationship of botryllamides that block the ABCG2 multidrug transporter” (Bioorg Med Chem Lett, 2010)

Biological target: T1, Broad substrate specificity ATP-binding cassette transporter ABCG2 (Homo sapiens, UniProt Q9UNQ0)
T1 sequence (Q9UNQ0 whole entry): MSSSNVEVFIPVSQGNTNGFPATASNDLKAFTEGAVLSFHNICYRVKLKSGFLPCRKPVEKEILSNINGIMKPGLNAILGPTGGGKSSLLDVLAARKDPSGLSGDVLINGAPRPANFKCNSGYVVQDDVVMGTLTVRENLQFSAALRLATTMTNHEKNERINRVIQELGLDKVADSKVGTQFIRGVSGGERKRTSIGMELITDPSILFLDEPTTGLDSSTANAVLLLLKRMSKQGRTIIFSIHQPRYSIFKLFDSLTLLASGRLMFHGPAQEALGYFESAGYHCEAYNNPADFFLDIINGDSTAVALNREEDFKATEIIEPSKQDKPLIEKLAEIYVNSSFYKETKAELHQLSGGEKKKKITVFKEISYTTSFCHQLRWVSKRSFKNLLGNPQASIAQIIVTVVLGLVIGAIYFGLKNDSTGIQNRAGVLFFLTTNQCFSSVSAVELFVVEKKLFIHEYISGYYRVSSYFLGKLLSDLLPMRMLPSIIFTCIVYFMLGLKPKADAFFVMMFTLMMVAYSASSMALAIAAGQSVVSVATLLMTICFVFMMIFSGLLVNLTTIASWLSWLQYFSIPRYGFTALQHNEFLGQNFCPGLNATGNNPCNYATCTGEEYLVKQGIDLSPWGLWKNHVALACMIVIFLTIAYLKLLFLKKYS
Test: Inhibition of ABCG2 expressed in human NCI-H460/MX20 cells assessed as accumulation of ABCG2 substrate pheophorbide-A
Format: cell-based
In short: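 Cell-based assay in cells overexpressing ABCG2, measuring intracellular accumulation of the fluorescent ABCG2 substrate pheophorbide-a. Medium removed and cells washed with PBS before reading intracellular fluorescence. […] IC50 reported ± SD.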

CO/C(=C\c1ccc(O)c(O)c1)C(=O)N/C=C/c1ccc(O)cc1
IC50: 18.8 µM

COC(Cc1ccc(O)cc1)C(=O)N/C=C/c1ccc(O)cc1 (configuration not stated)
IC50: > 100 µM

CO/C(=C\c1ccc(O)cc1)C(=O)NCCc1ccc(O)cc1
IC50: 25.2 µM

CO/C(=C\c1ccccc1)C(=O)N/C=C/c1ccc(O)cc1
IC50: 15.4 µM

CO/C(=C\c1ccc(OC)cc1)C(=O)N/C=C/c1ccc(O)cc1
IC50: 6.4 µM

O=C(/C=C/c1ccc(O)cc1)N/C=C/c1ccc(O)cc1
IC50: > 100 µM

CO/C(=C\c1ccc(O)cc1)C(=O)NCC(O)c1ccc(O)cc1 (configuration not stated)
IC50: > 100 µM

CO/C(=C\c1ccc(O)cc1)C(=O)O
IC50: > 100 µM

CO/C(=C\c1cc(Br)c(O)c(Br)c1)C(=O)N/C=C/c1ccc(OC(C)=O)cc1
IC50: 23.2 µM

CO/C(=C\c1ccc(OCc2ccccc2)cc1)C(=O)N/C=C/c1ccc(O)cc1
IC50: > 100 µM

CO/C(=C\c1cc(Br)c(O)c(Br)c1)C(=O)N/C=C/c1ccc(O)cc1
IC50: 11.1 µM

COC(Cc1ccc(O)cc1)C(=O)NCCc1ccc(O)cc1 (configuration not stated)
IC50: > 100 µM
